Measured values reported in PubChem BioAssay.
Unmarked numbers belong to inactive results. Results filed as inconclusive are left out. Calls of active or inactive are those of the source.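 The calls were made as follows, unless noted: active = viability at or below 27.92% in each of two runs, the all-compound median minus 4 SD; inconclusive = no clear call, values can overlap the other calls; inactive = the rest.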

Legend:
[1] = OD615 S. cerevisiae growth inhibition, permissive medium, pilot counter-assay, permissive growth control for S. cerevisiae lifespan shortening project (AID 705;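 active = growth inhibition above 25% in both replicates, a cutoff set 3 SD above the mean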); settings: OD615, 24 h, at 10 µM, active compounds read high
Summary of the method: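 System – S. cerevisiae with engineered DeaD lifespan system · Buffer or medium – SC raffinose/galactose permissive medium · Schedule – cells pre-grown 4 h, then 24 h compound exposure, 30 °C humidified · Technique – culture turbidity as optical density at 615 nm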

[2] = Restrictive medium S. cerevisiae growth inhibition, OD615, pilot screen of yeast lifespan reduction project, restrictive growth control (AID 706;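 active = growth inhibition above a set limit, 3 SD over mean compound inhibition, in both replicates, cut at about 43% in these data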;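 also: modified DeaD lifespan yeast strain shifted to restrictive glucose medium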); settings: OD615, 48 h, at 10 µM, active compounds read high
Summary of the method: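 Material: engineered S. cerevisiae DeaD strain / Medium: glucose-based CSMM-D restrictive medium / Compound: single dose of 10 µM compound final, 0.25% DMSO / Timing: 4 h pre-incubation, 48 h exposure at 30 °C / Technique: OD615 absorbance reading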

[3] = viability gain of MRP-1-high H69AR cells under doxorubicin, pilot screen, MRP-1 activator project, CellTiter-Glo, duplicate (AID 807;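 active = viability increase at or above a cutoff of the median across tested compounds plus 3 SD, cut at about 8.5% in these data, passing the limit was not always enough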;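 also: compound pretreatment 18-22 h then 72 h combined with doxorubicin; 0% = doxorubicin alone and 100% = vehicle without doxorubicin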); settings: H69AR viability with doxorubicin, CellTiter-Glo luminescence; at 10 µM; active compounds read high
[4] = growth suppression of beta-catenin knockout HCT116, pilot screen, human colon tumor cells (AID 823;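 active = cell viability at or below a set limit in both duplicate runs, the limit being the all-compound median minus 4 SD, cut at about 23% in these data, passing the limit was not always enough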;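 also: 0% = wells killed by 20 µM Hyamine and 100% = untreated DMSO cell wells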); settings: CellTiter-Glo, 60 h, at 10 µM, active compounds read low
[5] = growth suppression of PTEN-deleted HCT116, pilot screen, cell-based, HCT116 clonal line, CellTiter-Glo (AID 824); settings: 60 h, at 10 µM, active compounds read low;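 also: 0% = 20 µM Hyamine control and 100% = vehicle cell control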
[6] = inhibitors of the yeast RAM network, pilot screen, dse1pr::URA3 reporter, 5-FOA selection (AID 869;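 active = inhibition over a set limit, the all-compound mean plus 3 SD, in both replicate runs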;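 also: 0% = DMSO wells with no growth and 100% = 10 µM 1-NA-PP1 with full growth; RAM network block rescues cells from 5-FOA so hits raise OD615 growth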); settings: S. cerevisiae dse1pr::URA3 5-FOA growth, OD615, 2 d; at 10 µM; active compounds read high; strain carries analog-sensitive mutant Cbk1 kinase
[7] = RAM signaling pathway blockade in yeast – S. cerevisiae, Pdr1DBD-CYC8 efflux-inhibited sensitized strain, primary screen (AID 1298;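 active = RAM network inhibition above 8.4% in each of two replicates, 3 SD over the compound average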;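 also: 0% = DMSO untreated cells without growth and 100% = 10 µM 1-NA-PP1 full growth; higher means more yeast growth rescued from 5-FOA killing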); settings: S. cerevisiae cbk1-as DSE1-URA3 strain, 5-FOA growth OD615, 2 d; at 50 µM; active compounds read high

Row | Compound | growth inhibition [1] | growth inhibition [2] | viability increase [3] | viability [4] | viability [5] | inhibition [6] | RAM network inhibition [7]
1 | CCOC(=O)N1CCN(C(c2ccc(C(C)C)cc2)c2sc3nc(C)nn3c2O)CC1 (configuration not stated) | -1.48% | -10.5% | 2.48% | 102% | 91% | 0.2% | 0.93%
2 | COc1ccc(-n2c(SCC(=O)Nc3nccs3)nc3c(c2=O)SC(C)C3)cc1 (configuration not stated) | -7.21% | -3.74% | -2.46% | 97.1% | 93% | 1.56% | 7.02%
3 | COc1ccc(CCNC(=O)CCNS(=O)(=O)c2cccc3nsnc23)cc1OC | -2.13% | -8.7% | -4.88% | 86.5% | 97.2% | 0.305% | 1.25%
4 | Cc1cc(C(=O)NCc2ccccc2)c(=O)[nH]c1C | -15.4% | -9.45% | 0.83% | 103% | 90.3% | 2.33% | 0.52%
5 | COc1ccc(OC)c(C2CC(=O)c3c([nH]c(C(=O)OC(C)C)c3C)C2)c1 (configuration not stated) | -9.82% | -21.9% | -7.46% | 15.2% (active) | 14.8% (active) | 1.69% | 0.97%
6 | CC(=O)N1c2ccccc2N(Cc2ccc(C)cc2C)C(=O)C1(C)C | -6.6% | 5.81% | -6.55% | 16% (active) | 20.7% (active) | 1.14% | 9.4%
7 | CC1(C(=O)NC2CCCCC2)CCC(=O)N1Cc1cccnc1 (configuration not stated) | -8.59% | -7.4% | -0.54% | 102% | 104% | 0.95% | 0.89%
8 | Cc1c(C(=O)NCC2CCCO2)sc2nc(-c3ccc(F)cc3)cn12 (configuration not stated) | 3.06% | 0.065% | 1.26% | 95.2% | 97.3% | 0.68% | 3.33%
9 | CCN(Cc1ccccc1)S(=O)(=O)c1ccc(S(=O)(=O)N2CCN(CCC#N)CC2)cc1 | -8.36% | -8.88% | -4.88% | 90.7% | 83.9% | 1% | 5.6%
10 | CCCCCSc1nc2c(c(=O)[nH]c(=O)n2C)n1C(C)C | -8.31% | -3.84% | 1.12% | 89.5% | 85.4% | 1.3% | 1.95%
11 | O=C(CN1CCOc2ccccc21)NCc1ccc(F)cc1 | -29.5% | 2.98% | -5.89% | 91.4% | 85.8% | 0.305% | -0.84%
12 | C=CCNc1oc(COc2ccc(C)cc2)nc1C#N | -7.16% | 1.92% | 4.36% | 99.1% | 97.3% | 1.18% | -0.52%
13 | Cc1ccc(NC(=O)CSc2nnc(Cn3c(=O)sc4ccccc43)n2C)cc1Cl | -1.48% | -18.1% | -4.78% | 92.3% | 86.6% | 1.81% | 4.65%
14 | CC(=O)c1c(C)[nH]c(C(=O)N2CCN(c3ncccn3)CC2)c1C | -2.15% | -5.67% | -1.39% | 86.8% | 96.6% | 1.43% | -0.51%
15 | CN1C(=O)c2cccc(NC(=O)Cc3ccccc3)c2C1=O | 1.68% | 15.6% | -1.47% | 111% | 91.1% | 0.625% | -0.88%
16 | CC(C)N(Cc1nc(-c2ccccc2)no1)C(=O)COc1ccccc1 | -12% | -11.7% | -3.65% | 88.2% | 89.7% | 1.03% | 3.19%
17 | CCOc1ccc(C2CC(c3ccc(F)cc3)n3ncnc3N2)cc1 (configuration not stated) | 4.61% | -1.42% | -0.13% | 100% | 91.1% | 2.65% | -0.36%
18 | COc1cccc(-c2nc(CS(=O)(=O)CC(=O)N3CCN(C4CCCCC4)CC3)c(C)o2)c1 | 1.34% | -1.93% | -2.59% | 86.4% | 100% | 0.41% | 3.35%

Row | Compound | growth inhibition [1] | growth inhibition [2] | viability increase [3] | viability [4] | viability [5] | inhibition [6] | RAM network inhibition [7]
19 | CCOC(=O)c1ccc(NC(=O)NCCN2CCCCC2)cc1 | -0.03% | -4.93% | -0.32% | 105% | 100% | 1.49% | 3.62%
20 | O=C1CCC(C(=O)N(c2ccccc2)C2(C(=O)NC3CCCCC3)CCCCC2)N1 (configuration not stated) | 1.54% | 2.4% | -0.07% | 94.3% | 97.2% | 0.505% | 1.6%
21 | CCSc1nnc(NC(=O)CCn2c(=O)oc3ccccc32)s1 | -3.29% | -6.38% | -0.78% | 102% | 103% | 0.22% | 9.53%
22 | Cc1ccc(OCC(=O)O)c(-n2nc3ccccc3n2)c1 | -10.3% | 0.43% | 0.43% | 89.9% | 102% | 2.7% | 2.69%
23 | O=C(NCCc1csc(-c2cccnc2)n1)c1cccs1 | 1.53% | 4.78% | -0.87% | 103% | 106% | 1.27% | 0.68%
24 | COC(=O)C1=CN(C(C)C)C=C(C(=O)OC)C1c1cccc(OC)c1 | -3.31% | -9.06% | -4.15% | 73.8% | 63.2% | 0.405% | 5.46%
25 | COc1ccc(CCNC(=O)COC(=O)c2cnc(C)cn2)cc1OC | -8.52% | -14.6% | 1.73% | 106% | 100% | 0.395% | 2.42%
26 | C=CCn1c(=N)n(CC(O)COc2ccc(OC)cc2)c2ccccc21 (configuration not stated) | -10.9% | 1.67% | -4.96% | 64.8% | 69% | -0.445% | -0.51%
27 | C=CCSc1nc2ccccc2c(=O)[nH]1 | -16.1% | -8.26% | -0.8% | 105% | 95.2% | 2.91% | 0.79%
28 | Cn1nc(-c2ccc(Cl)cc2)c2cc(C(=O)N3CCCC3)sc21 | -8.92% | -9.39% | -2.97% | 96.9% | 85.7% | 1.97% | 3.39%
29 | NC(=O)C1CCN(C(=O)c2cc3ccccn3n2)CC1 | 0.24% | -0.18% | -0.34% | 103% | 98.2% | 0.505% | 1.35%
30 | COc1ccc(-c2nc(Cn3c(SCc4cccc(F)c4)nc4ccncc43)c(C)o2)cc1OC | 4.55% | 30.2% | -3.1% | 69.9% | 60.1% | 1% | 3.81%
31 | CC(=O)c1ccc(OCC(C)C)c(CC(C(N)=O)C(N)=O)c1 | 1.42% | -5.6% | -1.7% | 108% | 96.1% | 1.66% | -0.2%
32 | COc1ccc(S(=O)(=O)NCc2cn3c(C)csc3n2)cc1F | -21% | -8.7% | 0.05% | 94.1% | 93.3% | 0.86% | -0.48%
33 | COc1ccc(S(=O)(=O)N2CCN(c3c(C)cccc3C)CC2)cc1OC | -1.27% | -7.95% | -1% | 78.2% | 74.4% | 0.435% | 10.8%
34 | CC(=O)NC(CCS(C)(=O)=O)C(=O)Nc1ccc(Cl)c(Cl)c1 (configuration not stated) | -4.26% | -6.39% | -1.98% | 96.9% | 89.6% | 1.11% | 1.53%
35 | COc1cccc(-c2cc(N)nn2C(=O)Nc2ccc(Cl)cc2)c1 | -15.4% | -29.3% | -2.28% | 105% | 90.7% | -0.025% | 0.22%
36 | Cc1ccc2[nH]c(=O)c(-c3noc(C(C)C)n3)cc2c1 | -11.9% | -1.75% | -2.88% | 114% | 96.5% | 0.48% | 5.62%
